In data set [1] the target is Protease (Human immunodeficiency virus 1) (UniProt Q9YQ12). Kind of data set: Inhibition of recombinant HIV1 protease at 1 nM using H-Lys-Ala-Arg-Val-Tyr-Phe(p-NO2)-Glu-Ala-Nle-NH2 as substrate preincubated for 5 mins followed by substrate addition measured after 3 hrs by fluorescence-based assay. The procedure, abridged: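 Recombinant HIV-1 protease (40 ng/mL stock in pH 5.0 acetate/EDTA/NaCl/2-mercaptoethanol/NP-40/glycerol) mixed with inhibitor (10 nM solution in DMSO) in 200 mM MES-NaOH pH 5.5 with 2 mM DTT, 2 mM EDTA and 1 M NaCl. Preincubated 5 min at 37 °C, then 1.0 mM substrate solution added and incubated 3 h at 37 °C. Stopped with 1 N HCl. The Lys-Ala-Arg-Val-Tyr-OH product was quantified by RP-HPLC with fluorescence (Ex 275, Em 305 nm). Single determination.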

The nature of data set [2]: Ratio of EC50 for inhibition of protease L10F/V32I/M46I/I47V/Q58E/I84V mutant in HIV1 A17 infected in human MT4 cells to EC50 for wild-type HIV-1 pNL4-3 infected in human MT4 cells. Type of data set: functional, Human immunodeficiency virus 1. The procedure, abridged:
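Ratio of EC50 values from MT-4 cytopathic-effect MTT assays (5 days, 37 °C, triplicate, median-effect fit). Numerator is LPV-resistant strain A1711, denominator is wild-type HIV-1 pNL4-3.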

For data set [3], the system named is Human immunodeficiency virus 1. The experiment in a line: Antiviral activity against wild-type HIV1 pNL4-3 infected in human MT4 cells assessed as inhibition of virus-induced cytopathic effect after 5 days in absence of human serum by MTT assay. Type of data set: functional, organism-based. As to conditions: Human immunodeficiency virus 1, pNL4-3, MT4, 120 h. The procedure, abridged:
(§1)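 MT-4 cells inoculated with HIV-1 pNL4-3, then given an equal volume of compound at several concentrations in 1% DMSO solution with 10% FBS. Incubated 5 days at 37 °C in CO2, in triplicate. MTT read by optical density, percent reduction of cytopathic effect calculated, and EC50 fitted to the median-effect equation. Values averaged over n = 3; the 50% human serum condition was run alongside.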

Data set [4] deals with Human immunodeficiency virus 1. Kind of data set: Ratio of EC50 for wild-type HIV1 pNL4-3 infected in human MT4 in presence of 50% of human serum to EC50 for wild-type HIV-1 pNL4-3 infected in human MT4 in absence of human serum. Type of data set: functional. The procedure, abridged:
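Serum binding effect calculated as the pNL4-3 EC50 in 50% human serum divided by the EC50 in 0% serum, using MT-4 cytopathic-effect MTT assays run for 5 days at 37 °C.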

For data set [5], the system named is Human immunodeficiency virus 1. Kind of data set: Antiviral activity against wild-type HIV1 pNL4-3 infected in human MT4 cells assessed as inhibition of virus-induced cytopathic effect after 5 days in presence of 50 % of human serum by MTT assay. The data set is classed as functional, organism-based. The following applies: Human immunodeficiency virus 1, pNL4-3, MT4, 120 h. The method in brief:
as §1
On the technique in general: Damage to the host cells serves as the signal in cytopathic effect assays.

Data set [6] is described as follows: Cytotoxicity against human MT4 cells after 5 days by MTT assay. Type of data set: cell-based. The following applies: read-out: TD50. The method in brief: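 Uninfected MT-4 cells given compound at several concentrations in 1% DMSO solution with 10% FBS. Incubated 5 days at 37 °C in CO2, in triplicate. Viability read by MTT optical density, with TD50 taken as the cytotoxic measure.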
(In general: Tetrazolium assays rely on reduction of a dye to a coloured formazan, in cell work by metabolically active cells.)

For data set [7], the system named is Human immunodeficiency virus 1. The experiment in a line: Antiviral activity against wild-type HIV1 pNL4-3 infected in CMVdeltaR8.91 transfected 293T cells after 48 hrs by lentiviral vector-based luciferase reporter gene assay. The data set is classed as functional, organism-based. As to conditions: Human immunodeficiency virus 1, pNL4-3, HEK-293T. The method in brief:
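pNL4-3-based luciferase reporter lentiviral vector made by transfecting 293T cells with pCMV-ΔR8.91 (wild-type or V32I/L33F/I54M/V82I or V32I/L33F/I54M/I84V protease) plus luciferase transfer and envelope plasmids, with or without inhibitor. After 48 h, fresh 293T cells infected with vector. IC50 for suppression of luciferase transduction taken from dose-response curve.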
(In a reporter assay the amount or activity of a reporter protein is the signal.)

The subject of data set [8] is Human immunodeficiency virus 1. The experiment in a line: Antiviral activity against wild-type HIV1 3B infected in human MT4 cells assessed as inhibition of virus-induced cytopathic effect after 5 days by MTT assay. As to conditions: Human immunodeficiency virus 1, 3B, MT4, 120 h. Type of data set: functional, organism-based.
Data set [9] in a line: Ratio of EC50 for inhibition of HIV1 A17 protease L10F/V32I/M46I/I47V/Q58E/I84V mutant infected in human MT4 cells to EC50 for wild-type HIV-1 3B infected in human MT4 cells. The data set is classed as functional, Human immunodeficiency virus 1.

The term inhibition denotes how much of the control response was suppressed. What is called EC50 is the concentration needed to bring the measured effect to its halfway point. In the case of `COc1cccc2cc(C(=O)N[C@@H](CC(N)=O)C(=O)N[C@@H](Cc3ccccc3)[C@H](O)C(=O)N3CSC(C)(C)[C@H]3C(=O)NCc3c(C)cccc3C)oc12`, the inhibition in data set [1] amounted to 96%. Further, in data set [2], the “Ratio EC50” value came to 1.4. Further, the EC50 in data set [3] is 60 nM.

Turning to `CN(C)c1cccc(OCC(=O)N[C@H](C(=O)N[C@@H](Cc2ccccc2)[C@H](O)C(=O)N2CSC(C)(C)[C@H]2C(=O)N[C@H]2CCc3ccccc32)[C@H]2CCOC2)c1`, the inhibition in data set [1] was 97%. The “Ratio EC50” value in data set [4] was found to be 6. The EC50 in data set [3] came to 5 nM; in [5], 30 nM.

Regarding `CN(C)c1cccc(OCC(=O)N[C@H](C(=O)N[C@@H](Cc2ccccc2)[C@H](O)C(=O)N2CSC(C)(C)[C@H]2C(=O)NC2CCCC2)[C@H]2CCOC2)c1`, the inhibition in [1] worked out at 93%. Also, in [4], the “Ratio EC50” value is recorded as 10. In addition, the EC50 was 10 nM in data set [3] and 103 nM in data set [5].

Take `Cc1ccccc1CNC(=O)[C@H]1N(C(=O)[C@@H](O)[C@H](Cc2ccccc2)NC(=O)[C@@H](NC(=O)c2ccc3ccccc3n2)[C@H]2CCOC2)CSC1(C)C`: the inhibition in [1] came out at 96%. Further, the “Ratio EC50” value in [4] is more than 137. The EC50 in data set [3] is less than 3 nM; in [5], 411 nM.

Turning to `Cc1cccc(C)c1CNC(=O)[C@H]1N(C(=O)[C@@H](O)[C@H](Cc2ccccc2)NC(=O)[C@@H](NC(=O)COc2cccc(N(C)C)c2)[C@H]2CCOC2)CSC1(C)C`, the inhibition in data set [1] stood at 97%. Also, the “Ratio EC50” value in [4] is reported as more than 5; in data set [2], more than 55. Also, the results for the EC50 in data set [3] and in data set [5] were less than 3 nM and 15 nM, respectively. For the same molecule, the CC50 at 120 h in [6] is 60000 nM.

For the molecule `CC(C)CN(C[C@@H](O)[C@H](Cc1ccccc1)NC(=O)O[C@H]1CO[C@H]2OCC[C@H]21)S(=O)(=O)c1ccc(N)cc1`, the EC50 in data set [7] was 0.82 nM.

As to `Cc1cccc(C)c1OCC(=O)N[C@@H](Cc1ccccc1)[C@@H](O)C[C@H](Cc1ccccc1)NC(=O)[C@H](C(C)C)N1CCCNC1=O` [LOPINAVIR], the CC50 at 120 h in data set [6] was more than 10000 nM.

Consider `CN(C)c1cccc(OCC(=O)N[C@H](C(=O)N[C@@H](Cc2ccccc2)[C@H](O)C(=O)N2CSC(C)(C)[C@H]2C(=O)NC/C=C\CO)[C@H]2CCOC2)c1`, for which the inhibition in data set [1] stood at 94%. Also, in data set [4], the “Ratio EC50” value is recorded as 3.6. Also, the EC50 in [3] was found to be 567 nM; in data set [5] it was 2050 nM.

Consider `Cc1ccccc1CNC(=O)[C@H]1N(C(=O)[C@@H](O)[C@H](Cc2ccccc2)NC(=O)[C@@H](NC(=O)c2cnc3ccccc3n2)[C@@H]2CCOC2)CSC1(C)C`, for which the inhibition in data set [1] was found to be 86%. For the same molecule, the “Ratio EC50” value in data set [4] is 11. Besides, the EC50 came to 12 nM in data set [3] and 131 nM in [5].

`COc1cccc2cc(C(=O)N[C@H](C(=O)N[C@@H](Cc3ccccc3)[C@H](O)C(=O)N3CSC(C)(C)[C@H]3C(=O)NCc3c(C)cccc3C)C(C)C)oc12`: in data set [1], the inhibition turned out to be 95%. Also, the EC50 in data set [8] is less than 3 nM. The “Ratio EC50” value in data set [9] is on record as more than 103.

Take `C=CCNC(=O)[C@H]1N(C(=O)[C@@H](O)[C@H](Cc2ccccc2)NC(=O)[C@@H](NC(=O)COc2cccc(N(C)C)c2)[C@H]2CCOC2)CSC1(C)C`: the inhibition in data set [1] came out at 95%. Further, the “Ratio EC50” value in data set [4] came to 24. The EC50 came to 8 nM in data set [3] and 190 nM in data set [5].

As to `CN(C)c1cccc(OCC(=O)N[C@H](C(=O)N[C@@H](Cc2ccccc2)[C@H](O)C(=O)N2CSC(C)(C)[C@H]2C(=O)N[C@H]2c3ccccc3C[C@H]2O)[C@H]2CCOC2)c1`, the inhibition in data set [1] was 95%. The “Ratio EC50” value in data set [4] was determined as 20. The concentration for a half-maximal effect (EC50) came out at 4 nM in data set [3] and 79 nM in data set [5].

Turning to `Cc1cccc(C)c1CNC(=O)[C@H]1N(C(=O)[C@@H](O)[C@H](Cc2ccccc2)NC(=O)[C@H](CC(N)=O)NC(=O)c2cc3ccccc3o2)CSC1(C)C`, in [1], the inhibition was 97%. For the same molecule, the EC50 in data set [8] was determined as 38 nM. In addition, in data set [9], the “Ratio EC50” value is 1.6.

As to `Cc1cccc(C)c1CNC(=O)[C@H]1N(C(=O)[C@@H](O)[C@H](Cc2ccccc2)NC(=O)[C@@H](NC(=O)COc2cccc(Nc3ccccc3)c2)[C@H]2CCOC2)CSC1(C)C`, the inhibition in data set [1] came out at 93%. Besides, the “Ratio EC50” value is reported as 21 in data set [4] and 45 in [2]. In addition, the EC50 in [3] was determined as 5 nM; in data set [5] it was 103 nM. Also, in data set [6], the CC50 at 120 h was 39000 nM.

As to `Cc1cccc(C)c1CNC(=O)[C@H]1N(C(=O)[C@@H](O)[C@H](Cc2ccccc2)NC(=O)[C@@H](NC(=O)c2cc(=O)c3ccccc3o2)[C@H]2CCOC2)CSC1(C)C`, the inhibition in data set [1] amounted to 98%. The “Ratio EC50” value in data set [4] is 23. The EC50 in data set [3] stood at 5 nM; in [5] it was 115 nM.

With `Cc1ccccc1CNC(=O)[C@H]1N(C(=O)[C@@H](O)[C@H](Cc2ccccc2)NC(=O)[C@@H](NC(=O)c2cnc3ccccc3n2)[C@H]2CCOC2)CSC1(C)C`, the inhibition in [1] is 97%. Besides, the “Ratio EC50” value is listed as 21 in [4] and 24 in [2]. For the same molecule, the EC50 was 4 nM in data set [3] and 84 nM in data set [5]. Also, the CC50 at 120 h in [6] was determined as 10000 nM.

Consider `C=C(C)CNC(=O)[C@H]1N(C(=O)[C@@H](O)[C@H](Cc2ccccc2)NC(=O)[C@@H](NC(=O)COc2cccc(N(C)C)c2)[C@H]2CCOC2)CSC1(C)C`, for which the inhibition in [1] stood at 97%. The “Ratio EC50” value in data set [4] is listed as 7. Further, the EC50 in data set [3] worked out at 7 nM; in [5], 49 nM.

With `Cc1cccc(C)c1CNC(=O)[C@H]1N(C(=O)[C@@H](O)[C@H](Cc2ccccc2)NC(=O)[C@@H](NC(=O)c2cc3ccccc3o2)[C@H]2CCOC2)CSC1(C)C`, the inhibition in [1] worked out at 97%. The “Ratio EC50” value in [4] stood at 7.5; in data set [2], 57. Also, the EC50 in [3] was found to be 12 nM; in data set [5], 90 nM. For the same molecule, the CC50 at 120 h in [6] came out at 38000 nM.

Consider `Cc1cccc(C)c1CNC(=O)[C@H]1N(C(=O)[C@@H](O)[C@H](Cc2ccccc2)NC(=O)[C@@H](NC(=O)c2cc3ccccc3o2)C(C)C)CSC1(C)C`, for which, in [1], the inhibition amounted to 93%. In addition, the EC50 in data set [8] came out at 18 nM. In addition, the “Ratio EC50” value in [9] was found to be 61.

For `Cc1ccccc1CNC(=O)[C@H]1N(C(=O)[C@@H](O)[C@H](Cc2ccccc2)NC(=O)[C@@H](NC(=O)COc2cccc3cnccc23)[C@H]2CCOC2)CSC1(C)C`, in [1], the inhibition was determined as 97%. Further, in data set [4], the “Ratio EC50” value worked out at 207. Moreover, the EC50 in data set [3] was determined as 21 nM; in [5], 4350 nM.

As to `Cc1ccccc1CNC(=O)[C@H]1N(C(=O)[C@@H](O)[C@H](Cc2ccccc2)NC(=O)[C@@H](NC(=O)c2ccc3ccccc3n2)[C@@H]2CCOC2)CSC1(C)C`, the inhibition in data set [1] is 69%. The “Ratio EC50” value in data set [4] is 23. Also, the EC50 in [3] is 26 nM; in [5], 602 nM.

`Cc1cccc(C)c1CNC(=O)[C@H]1N(C(=O)[C@@H](O)[C@H](Cc2ccccc2)NC(=O)[C@@H](NC(=O)COc2cccc3cnccc23)[C@H]2CCOC2)CSC1(C)C`: in data set [1], the inhibition was determined as 98%. For the same molecule, in data set [4], the “Ratio EC50” value was determined as 2.4. Further, the 50% effective concentration (EC50) in [3] came out at 60 nM; in data set [5], 143 nM.

The values are drawn from ChEMBL document CHEMBL4138310 (J Med Chem, 2018).
